# Source: ChEMBL document CHEMBL4177769, “Highly Selective and Potent Ectonucleotide Pyrophosphatase-1 (NPP1) Inhibitors Based on Uridine 5'-Pα,α-Dithiophosphate Analogues” (J Med Chem, 2018)
# Assays:
# [1] = Drug level treated with UTP 5'-O-Palpha,alpha-dithiophosphate at 2 mM at pH 1.7 at room temperature after 23 days by 31P NMR method; format: physicochemical; details: pH 1.7, 552 h, 2000 µM
# [2] = target: T1, Ectonucleoside triphosphate diphosphohydrolase 8 (Homo sapiens) (UniProt Q5MY95); experiment: Activation of human NTPDase8 using ATP as substrate preincubated for 3 mins followed by substrate addition measured after 10 mins by malachite green reagent-based assay relative to control
# T1 sequence (whole entry): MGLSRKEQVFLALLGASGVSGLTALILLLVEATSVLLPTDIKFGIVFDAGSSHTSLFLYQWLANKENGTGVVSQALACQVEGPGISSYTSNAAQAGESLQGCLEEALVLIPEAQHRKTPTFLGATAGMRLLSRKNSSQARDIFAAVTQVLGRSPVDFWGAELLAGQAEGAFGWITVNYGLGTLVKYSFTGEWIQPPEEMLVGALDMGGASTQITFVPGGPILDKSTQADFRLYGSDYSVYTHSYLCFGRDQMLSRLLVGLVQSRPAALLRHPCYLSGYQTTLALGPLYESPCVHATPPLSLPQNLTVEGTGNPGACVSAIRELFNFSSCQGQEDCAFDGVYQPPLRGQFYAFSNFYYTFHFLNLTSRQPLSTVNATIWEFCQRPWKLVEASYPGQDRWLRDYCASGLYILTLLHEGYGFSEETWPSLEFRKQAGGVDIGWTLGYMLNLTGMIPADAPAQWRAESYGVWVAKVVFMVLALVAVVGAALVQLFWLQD
# How it was run: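 Compound at 100 μM, 3 min preincubation, 100 μM ATP, 10 min. Stopped with malachite green; Pi read at 630 nm. Blank with enzyme added after stop subtracted. Activity with ATP alone taken as 100%.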
Compound,Drug metabolism [1],Activity [2]
O=c1ccn([C@@H]2O[C@H](COP(=S)(S)OP(=O)(O)O)[C@@H](O)[C@H]2O)c(=O)[nH]1 (some centres not stated),Metabolite_Detected,
O=c1ccn([C@@H]2O[C@H](COP(=S)(S)OP(=O)(O)OP(=O)(O)O)[C@@H](O)[C@H]2O)c(=O)[nH]1 (some centres not stated),,7 to 27%
